From ChEMBL document CHEMBL1139823, “Rational design of conformationally restricted quinazolinone inhibitors of poly(ADP-ribose)polymerase” (Bioorg Med Chem Lett, 2007)
One block for each compound: values may come before it.

Legend:
[1] = Drug level in mouse brain at 32 mg/kg, po after 2.0 hrs; assay type: ADME, organism-based; set-up: dose 32 mg/kg, route oral; settings: read-out: Drug uptake
How it was run: (§1)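 Mice dosed orally at 32 mg/kg (n = 2). Compound levels in brain (µg/g tissue) and plasma (µg/mL) measured by ex vivo assay at 0.5 and 2.0 h after dosing.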

[2] = Drug level in mouse plasma at 32 mg/kg, po after 0.5 hr; assay type: ADME, organism-based; set-up: dose 32 mg/kg, route oral; how it was run: as §1
[3] = Drug level in mouse plasma at 32 mg/kg, po after 2.0 hrs; assay type: ADME, organism-based; set-up: dose 32 mg/kg, route oral; how it was run: as §1
[4] = Metabolic stability assessed as Intrinsic clearance in human liver microsomes after 60 mins
[5] = Metabolic stability assessed as Intrinsic clearance in mouse liver microsomes after 60 mins
[6] = target: Poly [ADP-ribose] polymerase 1 (Homo sapiens, UniProt P09874); assay: Inhibition of human PARP1
[7] = Drug level in mouse brain at 32 mg/kg, po after 0.5 hr; assay type: ADME, organism-based; set-up: dose 32 mg/kg, route oral; settings: read-out: Drug uptake; how it was run: as §1

Chain of Poly [ADP-ribose] polymerase 1 (P09874 whole entry): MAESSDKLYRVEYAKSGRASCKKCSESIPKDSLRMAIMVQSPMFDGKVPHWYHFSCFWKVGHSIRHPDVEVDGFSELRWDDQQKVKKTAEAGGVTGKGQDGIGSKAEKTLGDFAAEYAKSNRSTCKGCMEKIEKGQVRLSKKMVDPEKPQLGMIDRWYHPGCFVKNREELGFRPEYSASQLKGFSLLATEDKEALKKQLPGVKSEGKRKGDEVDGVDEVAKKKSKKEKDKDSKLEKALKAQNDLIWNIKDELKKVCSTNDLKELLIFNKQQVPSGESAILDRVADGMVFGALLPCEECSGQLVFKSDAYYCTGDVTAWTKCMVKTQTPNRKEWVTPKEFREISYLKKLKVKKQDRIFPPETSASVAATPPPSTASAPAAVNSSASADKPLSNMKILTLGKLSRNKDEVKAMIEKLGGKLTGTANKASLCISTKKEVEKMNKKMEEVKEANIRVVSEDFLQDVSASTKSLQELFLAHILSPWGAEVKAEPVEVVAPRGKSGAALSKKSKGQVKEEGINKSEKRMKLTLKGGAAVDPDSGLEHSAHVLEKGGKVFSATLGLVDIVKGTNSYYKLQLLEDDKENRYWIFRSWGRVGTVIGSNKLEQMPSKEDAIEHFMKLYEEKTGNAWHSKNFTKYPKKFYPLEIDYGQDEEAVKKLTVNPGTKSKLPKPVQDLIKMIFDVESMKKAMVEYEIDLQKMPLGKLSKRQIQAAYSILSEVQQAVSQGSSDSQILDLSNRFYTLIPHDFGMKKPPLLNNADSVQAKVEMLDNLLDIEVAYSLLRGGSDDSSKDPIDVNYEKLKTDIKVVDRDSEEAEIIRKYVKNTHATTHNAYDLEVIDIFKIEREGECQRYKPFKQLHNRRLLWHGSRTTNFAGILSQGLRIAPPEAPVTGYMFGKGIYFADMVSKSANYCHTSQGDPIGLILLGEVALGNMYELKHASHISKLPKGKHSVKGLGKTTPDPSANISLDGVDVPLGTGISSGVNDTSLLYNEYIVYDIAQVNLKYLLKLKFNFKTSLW

SMILES: O=c1[nH]c(C2=C[C@@H](N3CCC(c4ccccc4)CC3)CC2)nc2c(Cl)cccc12
concentration at 2 h [1]: 18100 ng/g
concentration at 0.5 h [2]: 8700 ng/mL
concentration at 2 h [3]: 4400 ng/mL
CLint scaled at 1 h [4]: 22 mL/min/kg
CLint scaled at 1 h [5]: 1160 mL/min/kg
IC50 [6]: 8.7 nM
concentration at 0.5 h [7]: 19800 ng/g

concentration at 2 h [1]: 12500 ng/g
concentration at 0.5 h [2]: 13600 ng/mL
concentration at 2 h [3]: 11300 ng/mL
CLint scaled at 1 h [4]: 17 mL/min/kg
CLint scaled at 1 h [5]: 686 mL/min/kg
IC50 [6]: 35 nM
concentration at 0.5 h [7]: 6700 ng/g
SMILES: O=c1[nH]c(C2=C[C@@H](N3CCC(c4ccc(F)cc4)CC3)CC2)nc2c(Cl)cccc12

SMILES: O=c1[nH]c(C2=CC(N3CC=C(c4ccc(F)cc4)CC3)CC2)nc2ccccc12 (configuration not stated)
IC50 [6]: 18 nM

SMILES: O=c1[nH]c(C2=C[C@@H](N3CC=C(c4ccccc4)CC3)CC2)nc2c(Cl)cccc12
concentration at 2 h [1]: 3000 ng/g
concentration at 0.5 h [2]: 17100 ng/mL
concentration at 2 h [3]: 18100 ng/mL
IC50 [6]: 15 nM
concentration at 0.5 h [7]: 2000 ng/g

SMILES: O=c1[nH]c(C2=C[C@H](N3CC=C(c4ccccc4)CC3)CC2)nc2c(Cl)cccc12
IC50 [6]: 286 nM

SMILES: O=c1[nH]c(C2=CC(N3CC=C(c4ccc(F)cc4)CC3)CC2)nc2c(Cl)cccc12 (configuration not stated)
concentration at 2 h [1]: 900 ng/g
concentration at 0.5 h [2]: 15200 ng/mL
concentration at 2 h [3]: 17700 ng/mL
CLint scaled at 1 h [4]: 54 mL/min/kg
CLint scaled at 1 h [5]: 1330 mL/min/kg
IC50 [6]: 36 nM
concentration at 0.5 h [7]: 400 ng/g

SMILES: O=c1[nH]c([C@H]2CC[C@H](N3CC=C(c4ccccc4)CC3)CC2)nc2ccccc12
IC50 [6]: 8400 nM

SMILES: O=c1[nH]c(C2=CC(N3CC=C(c4ccccc4)CC3)CCC2)nc2ccccc12 (configuration not stated)
IC50 [6]: 160 nM

SMILES: O=c1[nH]c([C@H]2CC[C@@H](N3CC=C(c4ccccc4)CC3)CC2)nc2ccccc12
IC50 [6]: 1600 nM

SMILES: Cc1cccc2c(=O)[nH]c(CCCN3CC=C(c4ccc(Cl)cc4)CC3)nc12
IC50 [6]: 16 nM

concentration at 2 h [1]: 3900 ng/g
concentration at 0.5 h [2]: 12500 ng/mL
concentration at 2 h [3]: 9400 ng/mL
IC50 [6]: 103 nM
concentration at 0.5 h [7]: 11600 ng/g
SMILES: O=c1[nH]c(CCCN2CCC(c3ccccc3)CC2)nc2c(Cl)cccc12

IC50 [6]: 47 nM
SMILES: O=c1[nH]c(CCCN2CCC(c3ccc(F)cc3)CC2)nc2c(Cl)cccc12

IC50 [6]: 257 nM
SMILES: O=c1[nH]c(C2=C[C@H](N3CCC(c4ccc(F)cc4)CC3)CC2)nc2c(Cl)cccc12

IC50 [6]: 30 nM
SMILES: Cc1cccc2c(=O)[nH]c(C3=CC(N4CCC(c5ccc(F)cc5)CC4)CC3)nc12 (configuration not stated)

IC50 [6]: 46 nM
SMILES: Cc1cccc2c(=O)[nH]c(C3=CC(N4CCC(c5ccc(Cl)cc5)CC4)CC3)nc12 (configuration not stated)

IC50 [6]: 12 nM
SMILES: Cc1cccc2c(=O)[nH]c(C3=CC(N4CCN(c5ccc(Cl)cc5)CC4)CC3)nc12 (configuration not stated)

SMILES: O=c1[nH]c(CCCN2CC=C(c3ccc(F)cc3)CC2)nc2ccccc12
IC50 [6]: 16 nM

SMILES: O=c1[nH]c(CCCN2CC=C(c3ccc(Cl)cc3)CC2)nc2ccccc12
IC50 [6]: 8.9 nM

SMILES: O=c1[nH]c(CCCN2CC=C(c3ccccc3)CC2)nc2c(Cl)cccc12
concentration at 2 h [1]: 8400 ng/g
concentration at 0.5 h [2]: 1300 ng/mL
concentration at 2 h [3]: 1200 ng/mL
concentration at 0.5 h [7]: 8000 ng/g

SMILES: O=c1[nH]c(CCCN2CC=C(c3ccc(F)cc3)CC2)nc2c(Cl)cccc12
concentration at 2 h [1]: 2800 ng/g
concentration at 0.5 h [2]: 1900 ng/mL
concentration at 2 h [3]: 1200 ng/mL
CLint scaled at 1 h [5]: 3910 mL/min/kg
concentration at 0.5 h [7]: 8400 ng/g

SMILES: O=c1[nH]c(N2CCC(N3CC=C(c4ccccc4)CC3)C2)nc2ccccc12 (configuration not stated)
IC50 [6]: 300 nM

SMILES: Cc1cccc2c(=O)[nH]c(C3=CC(N4CC=C(c5ccc(F)cc5)CC4)CC3)nc12 (configuration not stated)
IC50 [6]: 25 nM

concentration at 2 h [1]: 2200 ng/g
concentration at 0.5 h [2]: > 20100 ng/mL
concentration at 2 h [3]: > 20400 ng/mL
IC50 [6]: 25 nM
concentration at 0.5 h [7]: 1300 ng/g
SMILES: O=c1[nH]c(C2=CC(N3CCN(c4ccc(Cl)cc4)CC3)CC2)nc2ccccc12 (configuration not stated)

IC50 [6]: 25 nM
SMILES: O=c1[nH]c(C2=CC(N3CCN(c4ccc(F)cc4)CC3)CC2)nc2c(Cl)cccc12 (configuration not stated)

SMILES: O=c1[nH]c(N2CC(N3CC=C(c4ccccc4)CC3)C2)nc2ccccc12
IC50 [6]: 504 nM

SMILES: Cc1cccc2c(=O)[nH]c(CCCN3CC=C(c4ccc(F)cc4)CC3)nc12
IC50 [6]: 8 nM

SMILES: O=c1[nH]c(C2=CC(N3CC=C(c4ccccc4)CC3)CC2)nc2ccccc12 (racemic)
IC50 [6]: 16 nM

SMILES: O=c1[nH]c(C2CCCC(N3CC=C(c4ccccc4)CC3)C2)nc2ccccc12 (racemic)
IC50 [6]: 1800 nM

SMILES: O=c1[nH]c(C2CCC(N3CCC(c4ccccc4)CC3)C2)nc2ccccc12 (stereo in doubt; cis)
IC50 [6]: 435 nM

SMILES: O=c1[nH]c(C2CCC(N3CCC(c4ccccc4)CC3)C2)nc2ccccc12 (stereo in doubt; trans)
IC50 [6]: 555 nM
